The source of these data is ChEMBL document CHEMBL1140119, “Heteroarylnitrones as drugs for neurodegenerative diseases: synthesis, neuroprotective properties, and free radical scavenger properties” (J Med Chem, 2008).

Data set [1] has as its system SH-SY5Y. The data set can be described thus: Neuroprotective activity against human SH-SY5Y cells assessed as inhibition of H2O2-induced cellular damage at 10 uM after 24 hrs relative to control. Type of data set: functional. On the set-up: scale not given: the % may be the effect or the level left. The gist of the method: (§1)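 SH-SY5Y cells (passages 3-16, MEM with 10% FBS, 37 °C, 5% CO2) seeded at 10^4 cells/well. Pretreated with compound at 10 µM for 1 h, then 100 µM H2O2 for 24 h; NAC 5 mM as positive control. Viability from LDH released into the medium. Difference relative to H2O2-only cells, normalized; neuroprotection computed from basal values. Triplicate, mean ± SD.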

Data set [2] relates to SH-SY5Y. The data set can be described thus: Neuroprotective activity against human SH-SY5Y cells assessed as inhibition of H2O2-induced cellular damage at 10 uM dosed 1 hr prior to H2O2 challenge after 24 hrs relative to control. Type of data set: functional. On the set-up: scale not given: the % may be the effect or the level left. The gist of the method: as §1
The test system of data set [3] is J774. The data set can be described thus: Cytotoxicity against mouse J774 cells after 48 hrs by MTT assay. The settings on record: J774, 48 h. Type of data set: cell-based. The method in brief:
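J774 murine macrophages seeded at 1 × 10^5 cells/well and left 48 h at 37 °C in 5% CO2 to attach. Exposed to compounds at 50-500 µM for 48 h. MTT 0.2 mg/mL final for 3 h, formazan dissolved in DMSO, absorbance at 560 nm. IC50 is the concentration reducing control absorbance by 50%, averaged over two experiments.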

A short description of data set [4]: Antioxidant activity assessed as peroxyl free radical scavenging activity by ORAC-fluorescence assay relative to alpha-phenyl-N-tert-butylnitrone. In kind it is functional. The method in brief: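 Peroxyl scavenging by fluorescein ORAC at 60 °C in 75 mM phosphate buffer pH 7.4. Compounds at 10-1000 µM final with fluorescein 70 nM final; 30 s preincubation, then AAPH 12 mM final. Fluorescence (ex 490/em 515) read every minute for 12 min. Net AUC versus blank regressed on concentration and expressed as µmol PBN equivalents per µmol sample. Duplicates, at least three independent assays.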

Data set [5] relates to Radical scavenging activity. The data set can be described thus: Antioxidant activity assessed as reduction of DPPH radical scavenging activity at 0.1 mM. In kind it is functional. On the set-up: scale not given: the % may be the effect or the level left. The method in brief:
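DPPH reduction in ethanol. Test compound and DPPH both 0.1 mM final, preincubated 5 min at 37 °C, absorbance read at 520 nm. Reduction percentage = 100[(A0 − Ac)/A0], with A0 the untreated DPPH absorbance.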

For data set [6], the system named is J774. The data set can be described thus: Cytotoxicity against mouse J774 cells at 10 uM after 48 hrs by MTT assay. The settings on record: j774, 48 h. In kind it is cell-based.
Data set [7] is described as follows: Permeability across porcine brain lipid coated polyvinylidene fluoride membrane by PAMPA. Type of data set: ADME. The settings on record: pig, read-out: permeability. The gist of the method: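 PAMPA-BBB assay. Filter of the donor plate (PVDF, 0.45 µm) coated with porcine brain lipid in dodecane (20 mg/mL). Compounds at 1 mg/mL in PBS/ethanol (9:1), filtered, placed in donor wells; acceptor wells held PBS/ethanol (9:1). Sandwich left 120 min at 25 °C, acceptor concentration measured by UV. Four wells per sample, at least three runs, mean ± SD.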

For data set [8], the system named is SH-SY5Y. The data set can be described thus: Neuroprotective activity against human SH-SY5Y cells assessed as inhibition of H2O2-induced cellular damage at 1 uM dosed 1 hr prior to H2O2 challenge after 24 hrs relative to control. Type of data set: functional. On the set-up: scale not given: the % may be the effect or the level left. The gist of the method: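 SH-SY5Y neuroblastoma cells given compound at 1 µM 1 h before a 100 µM H2O2 challenge and then incubated 24 h. Viability measured as LDH activity and compared with H2O2-only cells; NAC 5 mM used as positive control. Three independent experiments, mean ± SD.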

The species named for data set [9] is Homo sapiens. The data set can be described thus: Neuroprotective activity against oxidative stress-induced cell death in human neuroblastoma cells. Type of data set: functional, cell-based.
Data set [10] relates to Radical scavenging activity. The data set can be described thus: Antioxidant activity assessed as reduction of DPPH radical scavenging activity at 10 mM. Type of data set: functional. On the set-up: scale not given: the % may be the effect or the level left.

The source made the active and inactive calls. The rule behind the calls is not given here.

Regarding `CC(C)(C)/[N+]([O-])=C/c1nc(-c2ccccc2)ns1`, the Activity in data set [1] was 20.7%; in [2] it was 38%; in [5], 0%; in data set [6] it was “Non-toxic”. Moreover, in data set [3], the concentration for half-maximal inhibition (IC50) is above 400 µM. In [4], the PBN equivalents amounted to 5.5.
For `[O-]/[N+](=C\c1nc(-c2ccccc2)ns1)Cc1ccccc1`, the Activity is 18.1% in [1], 33% in data set [2], 0% in data set [5] and “Non-toxic” in data set [6]. Further, in [3], the half-inhibitory concentration (IC50) amounted to 240 µM. Further, in data set [4], the PBN equivalents was 3.5.
With `COc1ccc(-c2nsc(/C=[N+](\[O-])C(C)(C)C)n2)cc1`, the Activity in data set [1] was 25%; in [2], 46%; in data set [5] it was 10%; in data set [6], “Non-toxic”. In data set [3], the IC50 was above 400 µM. For the same molecule, in data set [7], the Papp is 12.5 ×10⁻⁶ cm/s. Moreover, in [4], the PBN equivalents worked out at 7.
Take `CC(C)(C)c1cc(-c2nsc(/C=[N+](\[O-])C(C)(C)C)n2)cc(C(C)(C)C)c1O`: the Activity in [1] was 25.2%; in data set [2], 46%; in data set [8], 20%; in [5], 40%; in [6] it was “Non-toxic”. The molecule further returned an IC50 in [3] above 400 µM. Further, the Papp in [7] stood at 4.5 ×10⁻⁶ cm/s. Further, the PBN equivalents in data set [4] turned out to be 6.
In the case of `CC(C)(C)/[N+]([O-])=C/c1nsc(-c2ccccc2)n1`, the Activity in [1] is 20%; in data set [2], 36%; in data set [5], 41%; in [6] it was “Non-toxic”. For the same molecule, the half-maximal inhibitory concentration (IC50) in data set [3] was above 400 µM. Also, the PBN equivalents in data set [4] is 2.
As to `Cc1nnsc1/C=[N+](\[O-])C(C)(C)C`, the Activity was 0% in data set [1], 0% in data set [5] and “Non-toxic” in data set [6]. The result in data set [9] was inactive. The half-inhibitory concentration (IC50) in [3] is above 400 µM.
On to `CC(C)(C)/[N+]([O-])=C/c1ccccc1`, for which the Activity in [1] was determined as 20.6%; in data set [2], 37%; in [5], 0%; in [10], 20%. Also, the IC50 in data set [3] is above 400 µM. In addition, the PBN equivalents in data set [4] amounted to 1.
For `CC(C)(C)/[N+]([O-])=C/c1c(-c2ccccc2)no[n+]1[O-]`, the Activity in data set [1] is 0%; in data set [5], 0%; in [6], “Non-toxic”. Moreover, the result in [9] was inactive. In data set [3], this molecule gave an IC50 of 100 µM. The PBN equivalents in [4] is 6.
As for `[O-]/[N+](=C\c1nc(-c2ccccc2)ns1)C1CCCCC1`, the Activity in data set [1] is 23.6%; in [2] it was 43%; in data set [5], 11%; in data set [6] it was “Non-toxic”. The molecule also returned an IC50 in data set [3] of 100 µM. The PBN equivalents in data set [4] stood at 4.6.
Consider `CC(C)(C)/[N+]([O-])=C/c1nc(-c2ccc(Cl)cc2)ns1`, for which the Activity is 19.1% in data set [1], 34% in data set [2], 0% in data set [5] and “Non-toxic” in data set [6]. Moreover, the IC50 in data set [3] worked out at 200 µM. Also, in data set [4], the PBN equivalents amounted to 1.5.
For the molecule `CCOC(=O)c1snnc1/C=[N+](\[O-])C(C)(C)C`, the Activity in data set [1] is 0%; in data set [5], 0%; in data set [6], “Non-toxic”. The result in [9] was inactive. The IC50 in data set [3] is above 400 µM.
Regarding `CC(C)(C)/[N+]([O-])=C/c1ccc2no[n+]([O-])c2c1`, the Activity in [1] was 13.4%; in data set [2] it was 24%; in data set [5] it was 17%; in data set [6], “Non-toxic”. In data set [3], this molecule returned an IC50 of 150 µM. In addition, the PBN equivalents in [4] amounted to 16.5.
Consider `Cc1c(/C=[N+](\[O-])C(C)(C)C)no[n+]1[O-]`, for which the Activity in [1] was 23%; in [2], 42%; in data set [5] it was 8%; in data set [6] it was “Non-toxic”. In [3], the IC50 is above 400 µM. Also, the PBN equivalents in [4] stood at 2.5.
